Assay results from ChEMBL document CHEMBL1134364, “Antipsoriatic anthrones with modulated redox properties. 5. Potent inhibition of human keratinocyte growth, induction of keratinocyte differentiation, and reduced membrane damage by novel 10-arylacetyl-1,8-dihydroxy-9(10H)-anthracenones” (J Med Chem, 2001).

Assays:
[1] = (§1) Cytotoxic activity of LDH(mu) release in HaCaT cells was measured after treatment with 2 uM of the compound; format: functional, Homo sapiens
Method in brief: (§2)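 HaCaT cells treated with 2 µM compound. Membrane damage read as lactate dehydrogenase activity (mU) released into the culture medium. N = 3, SD < 10%.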

[2] = Concentration required to inhibit 50% growth of HaCaT cells; format: functional, cell-based; settings: Homo sapiens
Method in brief: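 HaCaT keratinocytes treated for 48 h. Proliferation read by counting dispersed cells under phase-contrast microscope. Growth inhibition tested for significance against control, N = 3, P < 0.01.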

[3] = Partition coefficient (logP); format: physicochemical; settings: octanol/water
[4] = Deoxyribose degradation activity was measured as hydroxyl radical formation
[5] = Inhibition of LTB4 biosynthesis in bovine polymorphonuclear leukocytes using nordihydroguaiaretic acid; format: functional, cell-based, Bos taurus
[6] = (§3) Induction of Keratinocyte Differentiation in cross-linked envelope assay at 5 uM expressed as difference of the amount of cross-linked protein as a measure of HaCaT keratinocyte differentiation; format: functional, Homo sapiens
Method in brief: (§4)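 HaCaT cultures were 144 h post-confluent; medium replaced, compound added from DMSO stocks diluted in DMEM (final DMSO 0.2%), controls DMSO or medium alone, 48 h. Cells were detached with trypsin/EDTA, lysed in SDS/β-ME, dot-blotted, TCA-heated, Coomassie-stained and scanned. Value is cross-linked protein minus vehicle, per mg protein (Bradford), mean ± SEM of 3 experiments.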

[7] = Induction of Keratinocyte Differentiation in cross-linked envelope assay at 10 uM expressed as difference of the amount of cross-linked protein as a measure of HaCaT keratinocyte differentiation; format: functional, Homo sapiens; method in brief: as §4
[8] = Induction of Keratinocyte Differentiation in cross-linked envelope assay at 1 uM expressed as difference of the amount of cross-linked protein as a measure of HaCaT keratinocyte differentiation; format: functional, Homo sapiens; method in brief: as §4
[9] = Cytotoxic activity of LDH(mu) release in HaCaT cells was measured after treatment of 2 uM; format: functional, Homo sapiens; method in brief: as §2
[10] = as §1; format: cell-based; settings: human; method in brief: as §2
[11] = test system: HaCaT; test: as §3; format: cell-based; settings: Homo sapiens; method in brief: as §4

Compound	logP [3]	Activity [4]	IC50 [5] [nM]	LDH [1] [MU]	IC50 [2] [nM]	Activity [6]	Activity [7]	Activity [8]	LDH [9] [MU]	LDH [10] [MU]	Activity (ug (mg of protein)-1) [11]
CC(C)(C)c1cc(CC(=O)C2c3cccc(O)c3C(=O)c3c(O)cccc32)cc(C(C)(C)C)c1O	–	–	–	199	3000	–	–	–	–	–	–
COc1ccc(CC(=O)C2c3cccc(O)c3C(=O)c3c(O)cccc32)cc1OC	3.77	0.86	22000	–	4200	–	–	–	–	–	–
O=C1c2c(O)cccc2C(Cc2ccccc2)c2cccc(O)c21	–	–	–	–	–	-0.8 ug (mg of protein)-1	0.9 ug (mg of protein)-1	-1 ug (mg of protein)-1	–	–	–
O=C1c2c(O)cccc2C(C(=O)Cc2ccc(F)cc2)c2cccc(O)c21	4.11	< 0.3	11000	–	2600	2.4 ug (mg of protein)-1	3.5 ug (mg of protein)-1	0.6 ug (mg of protein)-1	–	–	–
O=C1c2c(O)cccc2Cc2cccc(O)c21 [ANTHRALIN]	–	–	–	–	700	4.9 ug (mg of protein)-1	5.8 ug (mg of protein)-1	3.7 ug (mg of protein)-1	294	–	–
CC(C)Cc1ccc(C(C)C(=O)C2c3cccc(O)c3C(=O)c3c(O)cccc32)cc1 (centres undefined)	5.57	–	–	–	3500	–	–	–	–	–	–
O=C1c2c(O)cccc2C(C(=O)Cc2ccc(-c3ccccc3)cc2)c2cccc(O)c21	5.02	< 0.3	7000	–	2200	3.8 ug (mg of protein)-1	4.6 ug (mg of protein)-1	1.8 ug (mg of protein)-1	–	–	–
O=C1c2cccc(O)c2C(=O)c2c(O)cccc21 [DANTHRON]	–	–	–	–	–	-0.1 ug (mg of protein)-1	0 ug (mg of protein)-1	0.6 ug (mg of protein)-1	–	–	–
COc1ccccc1CC(=O)C1c2cccc(O)c2C(=O)c2c(O)cccc21	4.2	–	–	125	1600	–	–	–	–	–	–
O=C1c2c(O)cccc2C(C(=O)Cc2c[nH]c3ccccc23)c2cccc(O)c21	3.77	< 0.3	9000	174	800	4.9 ug (mg of protein)-1	6.2 ug (mg of protein)-1	1.8 ug (mg of protein)-1	–	–	–
O=C1c2c(O)cccc2C(C(=O)Cc2ccc(C(F)(F)F)cc2)c2cccc(O)c21	4.4	–	11000	–	1600	–	–	–	–	–	–
CSc1ccc(CC(=O)C2c3cccc(O)c3C(=O)c3c(O)cccc32)cc1	4.42	–	6000	–	1600	–	–	–	–	–	–
CC(C(=O)C1c2cccc(O)c2C(=O)c2c(O)cccc21)c1ccccc1 (centres undefined)	4.43	< 0.3	18000	–	1000	–	–	–	–	–	–
Cc1ccc(CC(=O)C2c3cccc(O)c3C(=O)c3c(O)cccc32)cc1	4.54	–	–	145	700	4.2 ug (mg of protein)-1	5.1 ug (mg of protein)-1	2.1 ug (mg of protein)-1	–	–	–
CC(C)Oc1ccc(CC(=O)C2c3cccc(O)c3C(=O)c3c(O)cccc32)cc1	4.59	< 0.3	15000	–	1800	–	–	–	–	–	–
COc1ccc(CC(=O)C2c3cccc(O)c3C(=O)c3c(O)cccc32)cc1O	3.41	–	8000	–	1900	–	–	–	–	–	–
O=C1c2c(O)cccc2C(C(=O)Cc2ccc(O)cc2)c2cccc(O)c21	–	–	–	173	1700	5.1 ug (mg of protein)-1	6.2 ug (mg of protein)-1	2.5 ug (mg of protein)-1	–	–	–
O=C1c2c(O)cccc2C(C(=O)Cc2ccc([N+](=O)[O-])cc2)c2cccc(O)c21	–	–	–	179	4700	–	–	–	–	–	–
N#Cc1ccc(CC(=O)C2c3cccc(O)c3C(=O)c3c(O)cccc32)cc1	3.58	–	9000	–	3200	–	–	–	–	–	–
O=C1c2c(O)cccc2C(C(=O)Cc2ccc(Cl)c(Cl)c2)c2cccc(O)c21	4.74	–	9000	–	1200	–	–	–	–	–	–
CCOC(=O)c1ccc(CC(=O)C2c3cccc(O)c3C(=O)c3c(O)cccc32)cc1	4.34	< 0.3	6000	–	1300	–	–	–	–	–	–
O=C1c2ccccc2Cc2ccccc21 [ANTHRONE]	–	–	–	–	–	0.3 ug (mg of protein)-1	0.8 ug (mg of protein)-1	0.5 ug (mg of protein)-1	–	–	–
CC(C(=O)C1c2cccc(O)c2C(=O)c2c(O)cccc21)c1ccc(C(=O)c2ccccc2)cc1 (centres undefined)	4.46	< 0.3	9000	191	900	–	–	–	–	–	–
CN(C)c1ccc(CC(=O)C2c3cccc(O)c3C(=O)c3c(O)cccc32)cc1	4.42	–	6000	–	1300	–	–	–	–	–	–
COC(=O)c1ccc(CC(=O)C2c3cccc(O)c3C(=O)c3c(O)cccc32)cc1	4.07	< 0.3	12000	164	1800	–	–	–	–	–	–

Further lines, with some results ahead:

logP [3]	Activity [4]	IC50 [5] [nM]	Compound	LDH [1] [MU]	IC50 [2] [nM]	Activity [6]	Activity [7]	Activity [8]	LDH [9] [MU]	LDH [10] [MU]	Activity (ug (mg of protein)-1) [11]
4.49	< 0.3	1000	O=C1c2c(O)cccc2C(C(=O)Cc2ccc(Cl)cc2)c2cccc(O)c21	–	2200	–	–	–	–	–	–
4.06	< 0.3	1000	O=C1c2c(O)cccc2C(C(=O)Cc2ccc3c(c2)OCO3)c2cccc(O)c21	–	3300	–	–	–	–	–	–
3.29	1.43	1000	Nc1ccc(CC(=O)C2c3cccc(O)c3C(=O)c3c(O)cccc32)cc1	–	1200	6 ug (mg of protein)-1	6.6 ug (mg of protein)-1	0 ug (mg of protein)-1	–	–	–
5.19	< 0.3	1000	COc1cccc(COc2ccc(CC(=O)C3c4cccc(O)c4C(=O)c4c(O)cccc43)cc2)c1	159	1000	–	–	–	–	–	–
–	< 0.3	600	O=C1c2c(O)cccc2C(C(=O)Cc2ccc(OCc3ccccc3)cc2)c2cccc(O)c21	202	2400	–	–	–	–	–	–
4.16	< 0.3	3000	COc1cccc(CC(=O)C2c3cccc(O)c3C(=O)c3c(O)cccc32)c1	–	2700	–	–	–	–	–	–
4.17	0.97	2000	CC(C)(C)OC(=O)Nc1ccc(CC(=O)C2c3cccc(O)c3C(=O)c3c(O)cccc32)cc1	–	1800	–	–	–	–	–	–
4.97	< 0.3	1000	CCCOc1ccc(CC(=O)C2c3cccc(O)c3C(=O)c3c(O)cccc32)cc1	132	1600	–	–	–	–	–	–
2.84	0.93	3000	O=C(O)Cc1ccc(CC(=O)C2c3cccc(O)c3C(=O)c3c(O)cccc32)cc1	–	1700	–	–	–	–	–	–
4.6	< 0.3	700	O=C1c2c(O)cccc2C(C(=O)Cc2ccc(Br)cc2)c2cccc(O)c21	–	2900	–	–	–	–	–	–
3.91	0.45	3000	O=C1c2c(O)cccc2C(C(=O)Cc2ccccc2Nc2c(Cl)cccc2Cl)c2cccc(O)c21	247	1300	–	–	–	–	–	–
–	–	500	COc1ccc(CC(=O)C2c3cccc(O)c3C(=O)c3c(O)cccc32)cc1	143	1100	5.3 ug (mg of protein)-1	5.8 ug (mg of protein)-1	2.3 ug (mg of protein)-1	–	–	–
4.91	< 0.3	1500	COc1ccc(COc2ccc(CC(=O)C3c4cccc(O)c4C(=O)c4c(O)cccc43)cc2)cc1	–	3200	–	–	–	–	–	–
4.8	< 0.3	1500	O=C1c2c(O)cccc2C(C(=O)Cc2ccc(I)cc2)c2cccc(O)c21	–	3100	–	–	–	–	–	–
4.51	< 0.3	1000	CCOc1ccc(CC(=O)C2c3cccc(O)c3C(=O)c3c(O)cccc32)cc1	142	1700	–	–	–	–	–	–
3.02	0.51	50	CN(O)C(=O)Cc1ccc(CC(=O)C2c3cccc(O)c3C(=O)c3c(O)cccc32)cc1	–	700	–	6.2 ug (mg of protein)-1	2.8 ug (mg of protein)-1	–	199	5.5
5.41	< 0.3	1500	CCCCOc1ccc(CC(=O)C2c3cccc(O)c3C(=O)c3c(O)cccc32)cc1	–	1200	3.4 ug (mg of protein)-1	3.4 ug (mg of protein)-1	2.5 ug (mg of protein)-1	–	–	–
